Test results taken from the M2OR odorant receptor database.

Legend:
Conditions in all cases: stereoisomer not certain
[1] = molecular target: OR2D3 (Homo sapiens) (UniProt Q8NGH3)
Method in brief: (§1)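 Whether a receptor–molecule pair is responsive (active) rests on the original authors' judgment that its measured signal was statistically different from baseline. Pairs without that judgment are non-responsive (inactive). Sources used varied assay methods, commonly transient luciferase assays in mammalian cell lines.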

[2] = molecular target: OR2F1 (Homo sapiens) (UniProt Q13607)
Sequence of OR2F1 (Homo sapiens) (Q13607 whole entry): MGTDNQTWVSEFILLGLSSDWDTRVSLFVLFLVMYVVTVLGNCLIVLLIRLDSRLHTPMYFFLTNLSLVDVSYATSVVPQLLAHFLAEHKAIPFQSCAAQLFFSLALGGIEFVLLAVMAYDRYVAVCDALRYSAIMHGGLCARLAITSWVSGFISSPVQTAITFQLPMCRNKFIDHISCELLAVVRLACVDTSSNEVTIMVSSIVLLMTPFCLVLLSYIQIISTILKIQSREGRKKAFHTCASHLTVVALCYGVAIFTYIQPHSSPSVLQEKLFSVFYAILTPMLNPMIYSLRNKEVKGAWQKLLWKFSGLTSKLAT
Method in brief: as §1

[3] = molecular target: OR2F2 (Homo sapiens) (UniProt O95006)
Sequence of OR2F2 (Homo sapiens) (O95006 whole entry): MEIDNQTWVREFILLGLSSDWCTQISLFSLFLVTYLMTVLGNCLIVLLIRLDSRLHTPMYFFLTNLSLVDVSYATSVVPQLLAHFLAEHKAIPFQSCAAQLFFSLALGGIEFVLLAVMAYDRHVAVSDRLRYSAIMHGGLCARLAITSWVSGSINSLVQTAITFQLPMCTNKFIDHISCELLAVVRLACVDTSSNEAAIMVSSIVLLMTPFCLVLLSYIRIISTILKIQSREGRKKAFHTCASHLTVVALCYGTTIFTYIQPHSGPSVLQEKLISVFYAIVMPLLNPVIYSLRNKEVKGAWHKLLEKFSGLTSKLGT
Method in brief: as §1

[4] = molecular target: T1, OR2G2 (Homo sapiens) (UniProt Q8NGZ5)
T1 sequence (whole entry): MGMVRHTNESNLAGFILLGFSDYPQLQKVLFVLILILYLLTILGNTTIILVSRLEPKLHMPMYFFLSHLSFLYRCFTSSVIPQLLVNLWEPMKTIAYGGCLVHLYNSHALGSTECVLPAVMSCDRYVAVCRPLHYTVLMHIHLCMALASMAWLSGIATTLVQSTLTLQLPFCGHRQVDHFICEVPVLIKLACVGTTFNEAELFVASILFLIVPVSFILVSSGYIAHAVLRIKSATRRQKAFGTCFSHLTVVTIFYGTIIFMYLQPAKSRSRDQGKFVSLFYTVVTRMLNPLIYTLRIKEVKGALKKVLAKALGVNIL
Method in brief: as §1

[5] = molecular target: OR2G3 (Homo sapiens) (UniProt Q8NGZ4)
Sequence of OR2G3 (Homo sapiens) (Q8NGZ4 whole entry): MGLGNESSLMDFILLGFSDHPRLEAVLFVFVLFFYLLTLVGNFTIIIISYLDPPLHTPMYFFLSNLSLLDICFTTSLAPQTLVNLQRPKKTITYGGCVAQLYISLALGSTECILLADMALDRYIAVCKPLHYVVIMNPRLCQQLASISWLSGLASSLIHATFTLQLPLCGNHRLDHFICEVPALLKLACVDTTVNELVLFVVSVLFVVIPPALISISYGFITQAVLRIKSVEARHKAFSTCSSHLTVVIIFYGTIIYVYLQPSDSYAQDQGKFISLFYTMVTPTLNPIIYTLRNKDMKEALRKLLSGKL
Method in brief: as §1

[6] = molecular target: OR2G6 (Homo sapiens) (UniProt Q5TZ20)
Sequence of OR2G6 (Homo sapiens) (Q5TZ20 whole entry): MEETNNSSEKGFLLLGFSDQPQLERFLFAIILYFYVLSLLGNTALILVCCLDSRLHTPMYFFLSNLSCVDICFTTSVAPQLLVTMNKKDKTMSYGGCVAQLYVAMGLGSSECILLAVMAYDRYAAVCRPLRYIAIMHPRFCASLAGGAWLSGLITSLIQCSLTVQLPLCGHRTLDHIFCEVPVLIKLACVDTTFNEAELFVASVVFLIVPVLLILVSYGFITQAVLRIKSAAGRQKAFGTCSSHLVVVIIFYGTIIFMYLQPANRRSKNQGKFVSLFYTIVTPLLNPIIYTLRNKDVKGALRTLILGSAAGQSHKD
Method in brief: as §1

[7] = molecular target: OR2H1 (Homo sapiens) (UniProt Q9GZK4)
Sequence of OR2H1 (Homo sapiens) (Q9GZK4 whole entry): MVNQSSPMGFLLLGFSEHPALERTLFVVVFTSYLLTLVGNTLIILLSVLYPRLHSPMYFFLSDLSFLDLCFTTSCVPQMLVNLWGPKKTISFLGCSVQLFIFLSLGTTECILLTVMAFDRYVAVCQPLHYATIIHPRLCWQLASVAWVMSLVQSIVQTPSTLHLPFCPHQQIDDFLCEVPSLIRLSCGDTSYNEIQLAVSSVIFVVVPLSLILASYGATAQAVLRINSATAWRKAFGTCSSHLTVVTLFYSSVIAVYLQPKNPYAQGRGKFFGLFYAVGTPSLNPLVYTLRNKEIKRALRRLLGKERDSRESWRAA
Method in brief: as §1

[8] = molecular target: T2, OR2H2 (Homo sapiens) (UniProt O95918)
T2 sequence (whole entry): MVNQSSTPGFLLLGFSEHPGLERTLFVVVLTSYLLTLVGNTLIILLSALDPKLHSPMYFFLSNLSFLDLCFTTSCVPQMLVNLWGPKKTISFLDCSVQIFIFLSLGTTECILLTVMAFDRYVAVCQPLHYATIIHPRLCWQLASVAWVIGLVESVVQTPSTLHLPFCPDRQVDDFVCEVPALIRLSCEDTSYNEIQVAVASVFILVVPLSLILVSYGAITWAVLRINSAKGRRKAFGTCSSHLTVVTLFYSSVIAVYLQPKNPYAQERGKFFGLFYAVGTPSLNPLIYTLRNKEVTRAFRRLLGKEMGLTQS
Method in brief: as §1

[9] = molecular target: OR2J1 (Homo sapiens) (UniProt Q9GZK6)
Sequence of OR2J1 (Homo sapiens) (Q9GZK6 whole entry): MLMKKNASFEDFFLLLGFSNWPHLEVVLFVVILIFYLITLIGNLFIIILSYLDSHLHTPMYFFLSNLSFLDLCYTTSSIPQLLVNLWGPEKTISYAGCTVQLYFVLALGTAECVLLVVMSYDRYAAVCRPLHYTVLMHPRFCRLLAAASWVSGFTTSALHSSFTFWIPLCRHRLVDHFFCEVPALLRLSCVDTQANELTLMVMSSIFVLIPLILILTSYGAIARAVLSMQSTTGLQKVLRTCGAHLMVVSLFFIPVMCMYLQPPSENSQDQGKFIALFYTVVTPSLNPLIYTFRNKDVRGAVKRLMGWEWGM
Method in brief: as §1

[10] = molecular target: T3, OR2J2 (Homo sapiens) (UniProt O76002)
T3 sequence (whole entry): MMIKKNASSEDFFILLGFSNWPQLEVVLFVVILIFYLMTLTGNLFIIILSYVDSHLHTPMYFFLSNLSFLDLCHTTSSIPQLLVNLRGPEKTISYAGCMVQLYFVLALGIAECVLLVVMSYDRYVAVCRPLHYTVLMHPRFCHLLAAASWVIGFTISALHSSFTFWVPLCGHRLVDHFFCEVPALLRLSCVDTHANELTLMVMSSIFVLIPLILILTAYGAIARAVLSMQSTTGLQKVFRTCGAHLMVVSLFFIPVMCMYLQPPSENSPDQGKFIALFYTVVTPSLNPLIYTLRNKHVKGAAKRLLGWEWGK
Method in brief: as §1

[11] = molecular target: T4, OR2J3 (Homo sapiens) (UniProt O76001)
T4 sequence (whole entry): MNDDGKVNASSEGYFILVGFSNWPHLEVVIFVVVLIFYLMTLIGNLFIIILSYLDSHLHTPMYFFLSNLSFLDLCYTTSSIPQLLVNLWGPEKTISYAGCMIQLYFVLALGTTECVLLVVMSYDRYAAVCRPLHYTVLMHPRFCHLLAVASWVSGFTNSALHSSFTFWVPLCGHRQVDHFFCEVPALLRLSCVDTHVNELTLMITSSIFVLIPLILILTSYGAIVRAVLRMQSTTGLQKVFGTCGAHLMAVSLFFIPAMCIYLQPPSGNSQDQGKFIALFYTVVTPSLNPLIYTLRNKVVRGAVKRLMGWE
Method in brief: as §1

[12] = test system: OR2D2 S148P I163T M202T
Method in brief: as §1

[13] = test system: OR2D3 R155W
Sequence of OR2D3 R155W (as listed by the source, stated change not applied): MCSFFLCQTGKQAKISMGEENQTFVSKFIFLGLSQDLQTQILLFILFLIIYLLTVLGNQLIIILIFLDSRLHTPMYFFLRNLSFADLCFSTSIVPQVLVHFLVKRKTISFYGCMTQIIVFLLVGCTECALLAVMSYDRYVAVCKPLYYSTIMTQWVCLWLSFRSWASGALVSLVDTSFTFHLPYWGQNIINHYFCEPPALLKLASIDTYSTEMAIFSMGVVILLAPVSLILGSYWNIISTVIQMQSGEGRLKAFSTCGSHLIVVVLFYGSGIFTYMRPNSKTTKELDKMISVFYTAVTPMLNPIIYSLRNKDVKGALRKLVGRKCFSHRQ
Method in brief: as §1

[14] = test system: OR2G2 L167P R236G
Method in brief: as §1

[15] = test system: OR2G3 I289V
Sequence of OR2G3 I289V (as listed by the source, stated change not applied): as the sequence (Q8NGZ4 whole entry) above, with I289V counted along it
Method in brief: as §1

[16] = test system: OR2H2
Sequence of OR2H2 (as listed by the source): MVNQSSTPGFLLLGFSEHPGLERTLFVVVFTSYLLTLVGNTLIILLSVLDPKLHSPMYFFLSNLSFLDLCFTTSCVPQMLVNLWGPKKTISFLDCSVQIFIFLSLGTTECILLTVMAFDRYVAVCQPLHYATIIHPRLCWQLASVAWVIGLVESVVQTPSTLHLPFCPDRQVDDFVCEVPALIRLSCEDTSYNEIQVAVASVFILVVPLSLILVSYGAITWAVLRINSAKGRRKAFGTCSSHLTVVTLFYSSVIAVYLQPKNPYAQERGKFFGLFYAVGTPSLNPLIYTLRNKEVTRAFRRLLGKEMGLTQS
Method in brief: as §1

[17] = test system: OR2J1 L14I V182A
Method in brief: as §1

[18] = test system: OR2J2
Method in brief: as §1
Target sequence in this assay (as listed by the source): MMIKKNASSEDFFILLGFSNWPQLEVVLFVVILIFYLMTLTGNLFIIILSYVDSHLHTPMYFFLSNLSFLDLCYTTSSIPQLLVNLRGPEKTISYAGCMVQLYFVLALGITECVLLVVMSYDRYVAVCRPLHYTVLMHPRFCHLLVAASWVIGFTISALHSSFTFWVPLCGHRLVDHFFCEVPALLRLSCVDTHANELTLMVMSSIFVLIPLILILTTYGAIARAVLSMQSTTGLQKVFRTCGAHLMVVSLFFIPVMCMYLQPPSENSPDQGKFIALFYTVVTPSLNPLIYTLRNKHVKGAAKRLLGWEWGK

[19] = test system: OR2J3
Sequence of OR2J3 (as listed by the source): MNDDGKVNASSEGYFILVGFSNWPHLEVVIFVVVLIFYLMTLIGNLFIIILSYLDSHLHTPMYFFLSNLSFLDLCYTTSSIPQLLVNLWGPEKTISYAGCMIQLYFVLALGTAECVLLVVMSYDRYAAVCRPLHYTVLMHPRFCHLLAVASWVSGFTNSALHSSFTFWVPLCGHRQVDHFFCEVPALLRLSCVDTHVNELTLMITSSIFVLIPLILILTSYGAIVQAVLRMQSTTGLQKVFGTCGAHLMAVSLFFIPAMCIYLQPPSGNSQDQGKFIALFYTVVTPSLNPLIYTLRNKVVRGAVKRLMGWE
Method in brief: as §1

[20] = test system: OR2J2; remark: listed apart in the source
Method in brief: as §1
Target sequence in this assay (as listed by the source): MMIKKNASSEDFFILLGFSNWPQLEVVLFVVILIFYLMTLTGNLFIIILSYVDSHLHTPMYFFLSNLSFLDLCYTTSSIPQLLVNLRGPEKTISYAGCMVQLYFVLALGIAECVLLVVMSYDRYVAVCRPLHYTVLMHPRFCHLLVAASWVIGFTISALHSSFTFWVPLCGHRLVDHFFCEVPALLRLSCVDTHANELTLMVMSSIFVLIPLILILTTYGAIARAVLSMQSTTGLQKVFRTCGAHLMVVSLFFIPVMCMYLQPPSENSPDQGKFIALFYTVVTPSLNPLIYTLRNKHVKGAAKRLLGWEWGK
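Further: active if original authors judged signal statistically different from baseline.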

Sequence of OR2D3 (Homo sapiens) (Q8NGH3 whole entry): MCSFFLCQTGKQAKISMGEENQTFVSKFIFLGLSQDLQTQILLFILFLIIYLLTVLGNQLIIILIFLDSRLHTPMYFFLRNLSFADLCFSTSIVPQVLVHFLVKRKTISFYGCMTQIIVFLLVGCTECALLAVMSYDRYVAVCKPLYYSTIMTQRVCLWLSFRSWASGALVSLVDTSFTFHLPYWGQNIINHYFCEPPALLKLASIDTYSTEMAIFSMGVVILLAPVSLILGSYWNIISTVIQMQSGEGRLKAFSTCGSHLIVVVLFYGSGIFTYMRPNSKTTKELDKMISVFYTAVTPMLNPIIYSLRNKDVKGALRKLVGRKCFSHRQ

With Cc1c([N+](=O)[O-])c(C)c([N+](=O)[O-])c(C(C)(C)C)c1[N+](=O)[O-] the “odorant receptor agonist call” value [1] was “inactive”, the “odorant receptor agonist call” value [2] was “inactive” and the “odorant receptor agonist call” value [3] was “inactive”. For the same compound, the “odorant receptor agonist call” value [4] was “inactive”, the “odorant receptor agonist call” value [5] was “inactive” and the “odorant receptor agonist call” value [6] was “inactive”. The “odorant receptor agonist call” value [7] was “inactive”, the “odorant receptor agonist call” value [8] was “inactive” and the “odorant receptor agonist call” value [9] was “inactive”. The “odorant receptor agonist call” value [10] was “inactive” and the “odorant receptor agonist call” value [11] was “active”.

In the case of C=CCOC(=O)Cc1ccccc1, the “odorant receptor agonist call” value [12] is reported as “inactive”, the “odorant receptor agonist call” value [1] is reported as “inactive” and the “odorant receptor agonist call” value [13] is reported as “inactive”. For the same compound, the “odorant receptor agonist call” value [2] was “inactive”, the “odorant receptor agonist call” value [3] was “inactive” and the “odorant receptor agonist call” value [4] was “inactive”. For the same compound, the “odorant receptor agonist call” value [14] was “inactive”, the “odorant receptor agonist call” value [5] was “inactive” and the “odorant receptor agonist call” value [15] was “inactive”. The “odorant receptor agonist call” value [6] was “inactive”, the “odorant receptor agonist call” value [7] was “inactive” and the “odorant receptor agonist call” value [8] was “inactive”. The “odorant receptor agonist call” value [16] was “inactive”, the “odorant receptor agonist call” value [9] was “inactive” and the “odorant receptor agonist call” value [17] was “inactive”. The “odorant receptor agonist call” value [10] was “inactive”, the “odorant receptor agonist call” value [18] was “inactive” and the “odorant receptor agonist call” value [11] was “inactive”.

In the case of C=CCc1ccc(OC)cc1, the “odorant receptor agonist call” value [4] is reported as “inactive”.

In the case of O=CC=Cc1ccccc1, the “odorant receptor agonist call” value [8] is reported as “inactive”, the “odorant receptor agonist call” value [11] is reported as “active” and the “odorant receptor agonist call” value [19] is reported as “active”.

In the case of CCCCOC(=O)c1ccccc1N, the “odorant receptor agonist call” value [20] is reported as “active” and the “odorant receptor agonist call” value [18] is reported as “active”.

For CCC1CCC(=O)O1 (centres undefined), the “odorant receptor agonist call” value [10] was “inactive”.

C=CCc1ccccc1 was tested, and the “odorant receptor agonist call” value [10] was “inactive”.

For O=Cc1ccccc1, the “odorant receptor agonist call” value [4] was “inactive”.

In the case of O=c1cc(O)c2ccccc2o1, the “odorant receptor agonist call” value [10] is reported as “inactive”.
